Results reported in article PMC6605687 (The Journal of General Physiology, 2019).
Residue numbers refer to the chain shown, from its start.

What was measured:
Assay type in all cases: cell-based
rP2X2 Thr184Ser = target: T1, rP2X2 Thr184Ser (Rattus norvegicus, UniProt P49653, T184S); experiment: Two-electrode voltage clamp, oocytes expressing rP2X2 Thr184Ser
T1 sequence (P49653 1-472 T184S): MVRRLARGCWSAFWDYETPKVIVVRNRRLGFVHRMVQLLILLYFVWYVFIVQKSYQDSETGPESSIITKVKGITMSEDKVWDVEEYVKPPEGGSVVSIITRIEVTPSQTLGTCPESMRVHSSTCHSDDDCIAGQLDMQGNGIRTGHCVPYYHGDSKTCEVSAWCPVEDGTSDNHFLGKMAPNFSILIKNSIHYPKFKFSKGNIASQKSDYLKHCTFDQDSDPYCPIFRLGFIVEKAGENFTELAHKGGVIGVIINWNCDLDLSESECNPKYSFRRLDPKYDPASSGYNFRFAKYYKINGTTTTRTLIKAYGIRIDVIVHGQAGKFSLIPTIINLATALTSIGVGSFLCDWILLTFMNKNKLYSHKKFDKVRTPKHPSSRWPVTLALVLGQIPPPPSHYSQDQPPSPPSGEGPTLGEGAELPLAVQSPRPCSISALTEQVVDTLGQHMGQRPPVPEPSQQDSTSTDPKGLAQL
In short: (§1)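 Mutations were made by site-directed mutagenesis. Xenopus oocytes were injected with rP2X2 mRNA and incubated in L-15 at 18°C. Two-electrode voltage clamp was done 1–2 days later at −40 mV under ND96 perfusion (pH 7.4). ATP concentration-response currents were normalised and fitted to a one-component Hill equation for EC50 and Hill coefficient. Results are mean ± SEM, tested by one-way ANOVA with Dunnett's test against WT.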

rP2X2 Lys308Arg = target: T2, rP2X2 Lys308Arg (Rattus norvegicus, UniProt P49653, K308R); experiment: Two-electrode voltage clamp, oocytes expressing rP2X2 Lys308Arg
T2 sequence (P49653 1-472 K308R): T1 sequence (P49653 1-472 T184S) with S184T, K308R
In short: as §1

rP2X2-3T receptors = target: T3, rP2X2-3T receptors (Rattus norvegicus, UniProt P49653, C348T/C430T/C9T); experiment: Single channel outside-out patch-clamp recordings, HEK-293 cells; details: agonist 1 µM, mean ± SEM
T3 sequence (P49653 1-472 C9T/C348T/C430T): T1 sequence (P49653 1-472 T184S) with C9T, S184T, C348T, C430T
In short: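 HEK-293 cells were co-transfected by calcium phosphate with rP2X2-3T DNA plus GFP DNA to mark transfected cells, then recorded within 24 h. Outside-out patches were held at −120 mV. Pipette contained 147 NaF, 10 EGTA and 10 HEPES (mM, pH 7.3). Agonist at 1, 10 or 100 µM in extracellular saline (pH 7.3) was applied by fast perfusion for 10 s per 12-s sweep, at 1-min intervals. Amplitudes came from Gaussian fits to all-points histograms, with 2–5 sweeps averaged per patch.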

rP2X2 Lys71Gln = target: T4, rP2X2 Lys71Gln (Rattus norvegicus, UniProt P49653, K71Q); experiment: Two-electrode voltage clamp, oocytes expressing rP2X2 Lys71Gln
T4 sequence (P49653 1-472 K71Q): T1 sequence (P49653 1-472 T184S) with K71Q, S184T
In short: as §1

rP2X2 Lys71Arg = target: T5, rP2X2 Lys71Arg (Rattus norvegicus, UniProt P49653, K71R); experiment: Two-electrode voltage clamp, oocytes expressing rP2X2 Lys71Arg
T5 sequence (P49653 1-472 K71R): T1 sequence (P49653 1-472 T184S) with K71R, S184T
In short: as §1

EC50 (rP2X2 Thr184Ser): 0.026 ± 0.003 mM
Sensitivity to agonist (in words) (rP2X2 Thr184Ser; Thr184Ser compared with WT): WT-like sensitivity
EC50 (rP2X2 Lys308Arg): 6 mM
SDopen (SD of the open state amplitude) (rP2X2-3T receptors): 1.02 ± 0.1
EC50 (rP2X2 Lys71Gln): 6.3 mM
EC50 (rP2X2 Lys71Arg): 0.37 ± 0.04 mM
Compound: Nc1ncnc2c1ncn2[C@@H]1O[C@H](COP(=O)(O)OP(=O)(O)OP(=O)(O)O)[C@@H](O)[C@H]1O [ATP, Adenosine 5′-triphosphate]
